Results published in ChEMBL document CHEMBL1137438, “Small conformationally restricted piperidine N-arylsulfonamides as orally active gamma-secretase inhibitors” (Bioorg Med Chem Lett, 2007).

What was measured:
[1] = AUC in rat at 10 mg/kg, po after 0 to 6 hrs; assay type: ADME, organism-based; design: time < 6 hr, dose 10 mg/kg, route oral; conditions: plasma
Mus musculus [2] = test: Plasma A-beta-40 level in Tg CRND8 mouse at 30 mg/kg, sc after 3 hrs; assay type: functional; conditions: route subcutaneous
Procedure, shortened: (§1)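 Tg CRND8 transgenic mice, acute single dose of 30 mpk, oral or sub-cutaneous. Plasma Aβ40 measured 3 h after dosing and expressed as % reduction.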

Mus musculus [3] = test: Plasma A-beta-40 level in Tg CRND8 mouse at 30 mg/kg, po after 3 hrs; assay type: functional; procedure, shortened: as §1

Row | Structure (SMILES) | AUC at 6 h [1] [ng·h/mL] | Activity (Mus musculus [2]) [%] | Activity (Mus musculus [3]) [%]
1 | CC[C@@H]1CCC[C@H](C2(OC(=O)N3CCC(CCO)(OC)CC3)CC2)N1S(=O)(=O)c1ccc(Cl)cc1 (racemic) | 81 |  | 
2 | CC[C@@H]1CCC[C@H](C2(OC(=O)N3CCC(N4CCCCC4)CC3)CC2)N1S(=O)(=O)c1cc(F)cc(F)c1 (racemic) | 296 |  | 
3 | CC[C@@H]1CCC[C@H](C2(OC(=O)N3CCN(CCO)C[C@@H]3C)CC2)N1S(=O)(=O)c1ccc(Cl)cc1 (racemic) | 3410 |  | 
4 | CC[C@@H]1CCC[C@H](C2(OC(=O)N3CCN(C(C)(C)CO)CC3)CC2)N1S(=O)(=O)c1ccc(Cl)cc1 (racemic) | 892 | 91 | 96

Now from value to compound, other results behind:

Row | AUC at 6 h [1] [ng·h/mL] | Structure (SMILES) | Activity (Mus musculus [2]) [%] | Activity (Mus musculus [3]) [%]
5 | 1870 | CC[C@@H]1CCC[C@H](C2(OC(=O)N3CCN(CCO)[C@@H](C)C3)CC2)N1S(=O)(=O)c1ccc(Cl)cc1 (racemic) |  | 
6 | 1330 | CC[C@@H]1CCC[C@H](C2(OC(=O)N3CC4CCC(C3)N4CCO)CC2)N1S(=O)(=O)c1ccc(F)c(F)c1 (mixture of isomers) |  | 
7 | 405 | CC[C@@H]1CCC[C@H](C2(OC(=O)N3CCN(C(C)(C)CO)CC3)CC2)N1S(=O)(=O)c1ccc(F)cc1 (racemic) | 59 | 
8 | 1780 | CC[C@@H]1CCC[C@H](C2(OC(=O)N3CC4CCC(C3)N4CCO)CC2)N1S(=O)(=O)c1ccc(F)cc1 (mixture of isomers) |  | 
9 | 939 | CC[C@@H]1CCC[C@H](C2(OC(=O)N3CC4CCC(C3)N4CCO)CC2)N1S(=O)(=O)c1ccc(Cl)cc1 (mixture of isomers) | 85 | 
